Source: ChEMBL document CHEMBL4811274, “Epo-C12 inhibits peroxiredoxin 1 peroxidase activity” (Bioorg Med Chem, 2021)
Activity calls are given as the source filed them. No cut-off for these calls is given here.

Assays:
[1] = target: Peroxiredoxin-1 (Homo sapiens) (UniProt Q06830); test: Binding affinity to recombinant wild type Prx1 (unknown origin) expressed in human HEK293T cells at 1 uM incubated for 20 hrs by Western blot analysis
[2] = target: Peroxiredoxin-1 (Homo sapiens) (UniProt Q06830); test: Retention of chaperone activity of oxidized Prx1 (unknown origin) assessed as decrease in heat-induced citrate synthase aggregation at 25 uM incubated for 20 mins by light scattering assay
BALL-1 [3] = test: Cytotoxicity against human BALL-1 cells assessed as reduction in cell viability incubated for 24 hrs by WST-8 assay; format: functional, cell-based; details: BALL-1, 24 h
In short: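 BALL-1 cells (RPMI 1640, 10% FBS, 37 °C, 5% CO2) seeded at 10,000 cells/well, exposed to a concentration range for 24 h, 0.1% DMSO. WST-8 reagent added, 2 h at 37 °C, absorbance 450 nm. Growth inhibition taken as sample/control absorbance ratio; IC50 reported as mean ± SD.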

BALL-1 [4] = test: Induction of apoptosis in human BALL-1 cells at 5 uM pretreated with DTT for 1.5 hrs followed by compound addition and measured after 24 hrs by annexin-V-FITC and PI staining based flow cytometry analysis; format: functional, cell-based
In short: (§1)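 BALL-1 cells (2×10⁵) pretreated 1.5 h at 37 °C with DMSO, 250 μM DTT, 1.5 mM GSH or 250 μM NAC, then ±5 μM compound for 24 h. Stained with annexin V-FITC (HEPES–NaOH/NaCl/CaCl2 buffer pH 7.4, 10 min), then 2 μg/mL PI; flow cytometry. Late apoptotic (annexin V+/PI+) percentage; octuplicate, mean ± SD, Tukey HSD.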

BALL-1 [5] = test: Induction of ROS production in human BALL-1 cells incubated for 30 mins by DCFH-DA staining based flow cytometry analysis; format: functional, cell-based; details: dose 1-10 µM
In short: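 Cells (2×10⁵) loaded with 10 μM DCFH-DA for 10 min, then exposed to 1, 5 or 10 μM compound, DMSO vehicle, or 50 μM H2O2 for 30 min. Pellets resuspended in PBS; DCF fluorescence by flow cytometry (ex 488/em 530 nm). Fluorescence normalized to control; mean of two independent measurements, error as range.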

[6] = target: Peroxiredoxin-1 (Homo sapiens) (UniProt Q06830); test: Inhibition of recombinant Prx1 (unknown origin) assessed as reduction in peroxidase activity at 50 uM incubated for 30 mins followed by H2O2 addition and measured after 20 mins by PEROXsay assay kit method relative to control; values are per cent of control; details: time 50.0 min
BALL-1 [7] = test: Induction of apoptosis in human BALL-1 cells at 5 uM pretreated with NAC for 1.5 hrs followed by compound addition and measured after 24 hrs by annexin-V-FITC and PI staining based flow cytometry analysis; format: functional, cell-based
In short: as §1

BALL-1 [8] = test: Induction of apoptosis in human BALL-1 cells at 5 uM pretreated with GSH for 1.5 hrs followed by compound addition and measured after 24 hrs by annexin-V-FITC and PI staining based flow cytometry analysis; format: functional, cell-based
In short: as §1

Peroxiredoxin-1 (Homo sapiens), sequence (Q06830 whole entry, looked up): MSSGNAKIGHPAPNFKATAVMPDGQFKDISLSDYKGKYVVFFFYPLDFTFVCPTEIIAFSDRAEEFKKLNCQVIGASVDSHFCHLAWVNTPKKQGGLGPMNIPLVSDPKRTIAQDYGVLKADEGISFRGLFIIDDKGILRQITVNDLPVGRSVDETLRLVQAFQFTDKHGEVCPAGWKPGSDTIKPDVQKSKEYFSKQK

**Q.** For `CC1(O)NC(=O)[C@@]2(C(=O)CCCCCCCCCCCNC(=O)CCCC[C@@H]3SC[C@@H]4NC(=O)N[C@@H]43)O[C@@H]12` (stereo partly specified), which Activity [1] is on record?
**A.** Active

**Q.** For `CCCCCCCCCCCC(=O)[C@]12O[C@H]1C(C)(O)NC2=O` (stereo partly specified), which Activity [2] is on record?
**A.** Active

**Q.** And the IC50 (BALL-1 [3])?
**A.** 4410 nM

**Q.** And the Activity (BALL-1 [4])?
**A.** inactive

**Q.** And the Activity (BALL-1 [5])?
**A.** Dose-Dependent Effect

**Q.** And the residual activity [6]?
**A.** 56%

**Q.** What about the Activity (BALL-1 [7]) of the same compound?
**A.** inactive

**Q.** What about the Activity (BALL-1 [8]) of the same compound?
**A.** inactive

**Q.** For `[O-][n+]1c(CBr)c(CBr)[n+]([O-])c2ccccc21`, which Activity [2] is on record?
**A.** Active

**Q.** And the IC50 (BALL-1 [3])?
**A.** 1050 nM

**Q.** And the residual activity [6]?
**A.** 33%
